This is an account of results in ChEMBL document CHEMBL4765342, “Substituted benzothiophene and benzofuran derivatives as a novel class of bone morphogenetic Protein-2 upregulators: Synthesis, anti-osteoporosis efficacies in ovariectomized rats and a zebrafish model, and ADME properties” (Eur J Med Chem, 2020).

Data set [1] relates to Rattus norvegicus. Briefly: Antiosteoporotic activity in Sprague-Dawley rat model of OVX-induced bone loss assessed as increase in trabecular bone mineral density at 30 mg/kg, ig administered for 3 months with 1 day break after 6 consecutive days administration. Type of data set: functional, organism-based. An outline of the steps: (§1)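 Female SD rats given bilateral ovariectomy (sham: fat tissue removed instead), adapted 1 week beforehand; dosing began on postoperative day 10, n = 10 per group. Test drugs as 3 mg/mL suspension by gavage; raloxifene hydrochloride at 0.5 mg/mL. Controls got water. Tetracycline 30 mg/kg ip 16 and 3 days before euthanasia. Tibia stained sections give trabecular morphology and TBV%. BMD of L4-6 measured by densitometry under pentobarbital 45 mg/kg anaesthesia. Reported as mean ± SD.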

In data set [2] the test system is Rattus norvegicus. Briefly: Antiosteoporotic activity in Sprague-Dawley rat model of OVX-induced bone loss assessed as increase in trabecular bone volume at 30 mg/kg, ig administered for 3 months with 1 day break after 6 consecutive days administration. Type of data set: functional, organism-based. The procedure, abridged: as §1
Data set [3] is described as follows: Permeability across apical to basolateral side in human Caco-2 cells assessed as […] yellow leakage at 10 uM incubated for 2 hrs LC-MS/MS analysis. Type of data set: ADME, cell-based. Particulars: caco-2, 2 h. An outline of the steps: (§2)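 Caco-2 monolayers, apical to basolateral direction. Plates preincubated 30 min at 37 °C, then exposed to 10 µM compound for 2 h at 37 °C without shaking. Donor and receiver samples were quenched, centrifuged and measured by LC/MS/MS, in duplicate. Papp calculated from receiver concentration, area and time. Monolayer integrity checked by TEER and by Lucifer yellow leakage (30 min, 37 °C, ex 485/em 530 nm).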
A general note: Passage across Caco-2 layers is used to estimate intestinal permeability.

Data set [4] in a line: Permeability across apical to basolateral side in human Caco-2 cells assessed as transepithelial electrical resistance at 10 uM incubated for 2 hrs LC-MS/MS analysis. Particulars: caco-2, 2 h. Type of data set: ADME, cell-based. The procedure, abridged: as §2
Data set [5] is described as follows: in vitro. Particulars: human, liver microsomes. For orientation: Liver microsomes are vesicles of endoplasmic reticulum, rich in cytochrome P450 enzymes.
Data set [6] in a line: Apparent permeability across apical to basolateral side in human Caco-2 cells at 10 uM incubated for 2 hrs LC-MS/MS analysis. Type of data set: ADME, cell-based. As to conditions: Caco-2. The procedure, abridged:
as §2

Data set [7] relates to Rattus norvegicus. Briefly: Antiosteoporotic activity in Sprague-Dawley rat model of OVX-induced bone loss assessed as increase in thickness of trabeculae at 30 mg/kg, ig administered for 3 months with 1 day break after 6 consecutive days administration. Type of data set: functional, organism-based. The procedure, abridged: as §1
Data set [8] has as its system Rattus norvegicus. Put plainly: Antiosteoporotic activity in Sprague-Dawley rat model of OVX-induced bone loss assessed as narrowed gap between trabeculae at 30 mg/kg, ig administered for 3 months with 1 day break after 6 consecutive days administration. Type of data set: functional, organism-based. The procedure, abridged: as §1
For data set [9], the system named is Rattus norvegicus. Put plainly: Antiosteoporotic activity in Sprague-Dawley rat model of OVX-induced bone loss assessed as increase in number of trabeculae at 30 mg/kg, ig administered for 3 months with 1 day break after 6 consecutive days administration. Type of data set: functional, organism-based. The procedure, abridged:
as §1

A short description of data set [10]: in vitro. As to conditions: human, liver microsomes. This is another data set of the same source.
In data set [11] the test system is MC3T3-E1. Put plainly: Cytotoxicity against mouse MC3T3-E1 cells at 100 uM. Particulars: mc3t3-e1, 100 µM. Type of data set: cell-based.
The target in data set [12] is Runt-related transcription factor 2 (Mus musculus) (UniProt Q08775). Briefly: Upregulation of Runx2 transcriptional activity in mouse MC3T3-E1 cells transfected with p6OSE2-luc at 10 uM incubated for 48 hrs by firefly luciferase reporter gene assay relative to control. As to conditions: filed as activator. Type of data set: cell-based. The procedure, abridged: (§3)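 MC3T3-E1 cells reverse-transfected in suspension with p6OSE2-luc (Runx2-responsive reporter), 100 ng DNA per well, 10^5 cells/ml in α-MEM with 10% FBS, 37 °C in CO2. After 24 h the medium was replaced with complete medium containing compound, with lovastatin as positive control. Firefly luciferase read after a further 48 h as relative luminescence units. Significance by Dunnett's test.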

Data set [13] shares this target. Briefly: Upregulation of Runx2 transcriptional activity in mouse MC3T3-E1 cells transfected with p6OSE2-luc at 100 uM incubated for 48 hrs by firefly luciferase reporter gene assay relative to control. Type of data set: cell-based. Particulars: filed as activator. The procedure, abridged:
as §3
A general note: A reporter such as luciferase makes a cellular process visible.

Data set [14] is filed under the species Danio rerio. Put plainly: Antiosteoporotic activity in Zebra fish model of dexamethasone-induced bone loss assessed as increase in bone mineralization at 1 to 25 uM 6hpf embryo treated for 72 hrs with dexamethasone followed by incubation with drug and measured after 6 days post-fertilization by alizarin dye based imaging analysis. Type of data set: functional, organism-based. As to conditions: dose 1-25 µM, time 3.0 day. An outline of the steps:
(§4)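 AB-line zebrafish embryos at 6 hpf held in dexamethasone solution for 72 h, then exposed to drug, and cultured to 6 dpf. Larvae stained with alizarin red, rehydrated, decolorised and photographed. Stained area and integrated optical density were summed over the left-flank branchial bones: cleithrum, compass, opercle and branchiostegal rays. Values expressed relative to untreated controls set at 1.00.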

The species entered for data set [15] is Danio rerio. Briefly: Antiosteoporotic activity in Zebra fish model of dexamethasone-induced bone loss assessed as increase in BMP-2 expression at 1 uM incubated for 24 hrs in presence of dexamethasone by Western blot analysis. Type of data set: functional, organism-based. An outline of the steps: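 Protein extracts were prepared from untreated, dexamethasone-treated and drug-treated (1 µM, 24 h) zebrafish, and BMP-2 protein was then assessed.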

For data set [16], the species on record is Danio rerio. Briefly: Antiosteoporotic activity in Zebra fish model of dexamethasone-induced bone loss assessed as increase in bone mineralization by measuring increase in integrated optical density 6hpf embryo treated for 72 hrs with dexamethasone followed by incubation with drug and measured after 6 days post-fertilization by alizarin dye based imaging analysis. Type of data set: functional, organism-based. As to conditions: dose 1-25 µM, time 3.0 day. The procedure, abridged:
as §4

As a reminder, the microsomal CLint is the capacity of the preparation to metabolise the compound, expressed as a volume cleared per time. A low value points to slow turnover. As a reminder, the Papp A→B is how fast a substance crosses the layer from the apical side. The term half-life denotes the time in which the quantity being followed falls by half. High values mean slow loss, low ones fast loss.

Active and inactive are the calls of the source. The rule behind the calls is not given here.

Runt-related transcription factor 2 (Mus musculus), sequence (Q08775 whole entry): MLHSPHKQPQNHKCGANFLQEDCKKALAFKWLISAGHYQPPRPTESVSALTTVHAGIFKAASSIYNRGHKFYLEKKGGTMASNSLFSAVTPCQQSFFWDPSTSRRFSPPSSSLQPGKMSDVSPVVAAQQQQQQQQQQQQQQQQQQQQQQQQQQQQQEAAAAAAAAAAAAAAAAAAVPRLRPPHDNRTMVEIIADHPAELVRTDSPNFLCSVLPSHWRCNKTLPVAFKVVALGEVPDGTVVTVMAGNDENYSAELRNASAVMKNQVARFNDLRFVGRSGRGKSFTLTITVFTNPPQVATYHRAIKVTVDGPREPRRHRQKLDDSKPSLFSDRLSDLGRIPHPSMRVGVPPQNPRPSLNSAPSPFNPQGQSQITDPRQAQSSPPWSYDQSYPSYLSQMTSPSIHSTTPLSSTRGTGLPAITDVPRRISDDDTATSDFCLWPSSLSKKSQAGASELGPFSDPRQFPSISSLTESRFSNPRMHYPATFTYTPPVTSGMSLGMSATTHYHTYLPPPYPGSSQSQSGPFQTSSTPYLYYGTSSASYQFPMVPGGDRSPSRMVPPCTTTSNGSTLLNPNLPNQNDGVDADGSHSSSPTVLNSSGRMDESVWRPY

As to `CC(=O)c1cc2ccccc2s1`, the outcome in [1], in data set [2], in data set [7], in data set [8] and in data set [9] was Active. Also, the Activity was 0.179% in data set [3] and 351 Ω·cm² in [4]. Moreover, the microsomal CLint at 0.5 h, 100 µM in data set [5] is greater than 300 µL/min/mg. Also, the Papp A→B at 2 h, 10 µM in data set [6] turned out to be 22.1 ×10⁻⁶ cm/s. The half-life at 0.5 h, 100 µM in data set [10] was 1.25 min.
Consider `CC[C@H](C)C(=O)O[C@H]1C[C@@H](C)C=C2C=C[C@H](C)[C@H](CC[C@@H]3C[C@@H](O)CC(=O)O3)[C@H]21` [LOVASTATIN], for which the Activity entry in data set [11] was “Toxic”; in [12] it was 256%.
As for `COc1ccc2cc(C(=O)NCCN(C)C)oc2c1`, the outcome in data set [1], in data set [2], in data set [14], in data set [15], in data set [7] and in [8] was Active. Also, the result in [9] was Active. The Activity in data set [13] was 267%; in data set [16] it was “Dose-dependent effect”.
